How the values were obtained:
Plasma [1] = assay: Drug metabolism in Sprague-Dawley rat assessed as tizoxanide-glucuronide formation in plasma at 30 mg/kg, po administered as single dose measured after 5 mins; assay type: ADME, organism-based; conditions: in vivo
How it was run: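 Plasma tizoxanide and tizoxanide glucuronide were measured and PK parameters derived. AUCs were dose-corrected to 30 mg/kg for bioavailability.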

Canis familiaris [2] = assay: Toxicity in Beagle dog assessed as organ weight up to 25 mg/kg, po administered as gelatin capsule once daily for 28 days; assay type: organism-based, Canis lupus familiaris; conditions: in vivo, 672 h
How it was run: (§1)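 Sub-acute study in Beagle dogs dosed orally by gelatin capsule at 5, 15 and 25 mg/kg once a day for 28 consecutive days.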

Rattus norvegicus [3] = assay: Toxicity in Sprague-Dawley rat assessed as eosinophilic cytoplasmic bodies in epithelial cells of duodenum at 75 mg/kg administered as oral gavage qd for 28 consecutive days measured on day 29 by microscopic method; assay type: organism-based; conditions: in vivo
How it was run: (§2)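 Sub-acute study in Sprague-Dawley rats dosed orally with a suspension at 10, 30 and 75 mg/kg once daily for 28 consecutive days. Four groups of up to 30 rats each (15M/15F).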

Rattus norvegicus [4] = assay: Neurotoxicity in Sprague-Dawley rat assessed as decreased activity at 1000 mg/kg administered via oral gavage as single dose after 4 to 24 hrs; assay type: toxicity, organism-based; conditions: in vivo
How it was run: (§3)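 Three groups of 10 rats (5M/5F) received a single dose by oral gavage of 100, 300 or 1000 mg/kg, and an untreated group served as control. Clinical signs of CNS effects were recorded at 4 and 24 h after treatment.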

Rattus norvegicus [5] = assay: Toxicity in Sprague-Dawley rat assessed as hemorrhage in duodenum at 75 mg/kg administered as oral gavage qd for 28 consecutive days followed by 2 weeks recovery period by microscopic method; assay type: organism-based; conditions: in vivo, 336 h; how it was run: as §2
Rattus norvegicus [6] = assay: Toxicity in Sprague-Dawley rat assessed as mortality at 100 to 1000 mg/kg administered as single dose via oral gavage; assay type: organism-based; conditions: in vivo
How it was run: (§4)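 CNS safety study in rats: single oral-gavage doses of 100, 300 or 1000 mg/kg to 3 groups of 10 (5M/5F), with an untreated control group. Clinical signs (activity, abdominal tone, breathing, tremors, pain response) were recorded at 4 and 24 h after dosing, and mortality was noted.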

Rattus norvegicus [7] = assay: Neurotoxicity in Sprague-Dawley rat assessed as labored breathing at 1000 mg/kg administered as single dose via oral gavage after 4 to 24 hrs; assay type: toxicity, organism-based; conditions: in vivo; how it was run: as §3
Rattus norvegicus [8] = assay: Toxicity in Sprague-Dawley rat assessed as decrease in serum sodium level at 10 to 75 mg/kg administered as oral gavage qd for 28 consecutive days followed by 2 weeks recovery period measured on day 43; assay type: organism-based; conditions: in vivo, 336 h; how it was run: as §2
Rattus norvegicus [9] = assay: Toxicity in Sprague-Dawley rat assessed as eosinophilic cytoplasmic bodies in epithelial cells of duodenum at 75 mg/kg administered as oral gavage qd for 28 consecutive days followed by 2 weeks recovery period by microscopic method; assay type: organism-based; conditions: in vivo, 336 h; how it was run: as §2
Rattus norvegicus [10] = assay: Toxicity in Sprague-Dawley rat assessed as decrease in urine specific gravity at 30 to 75 mg/kg administered as oral gavage qd for 28 consecutive days followed by 2 weeks recovery period measured on day 43; assay type: organism-based; conditions: in vivo, 336 h; how it was run: as §2
Rattus norvegicus [11] = assay: Cmax in Sprague-Dawley rat assessed as Tizoxanide level in plasma at 6 mg/kg, iv administered as single dose; assay type: ADME, organism-based; design: dose 6 mg/kg, route intravenous; conditions: in vivo
How it was run: (§5)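 Rats in groups of three received one compound as a single oral dose (30 mg/kg) or a single intravenous injection (6 mg/kg), with four compounds studied separately. Serial blood samples were drawn at 5, 10, 15 and 30 min and at 1, 2, 4, 8, 23 and 24 h post-dose. Plasma parent drug and metabolites were quantified and PK parameters were derived.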

Rattus norvegicus [12] = assay: Toxicity in Sprague-Dawley rat assessed as eosinophilic cytoplasmic bodies in leukocytes of duodenum at 75 mg/kg administered as oral gavage qd for 28 consecutive days measured on day 29 by microscopic method; assay type: organism-based; conditions: in vivo; how it was run: as §2
Rattus norvegicus [13] = assay: Oral bioavailability in Sprague-Dawley rat assessed as Tizoxanide-glucuronide level at 28 mg/kg; assay type: ADME, organism-based; conditions: in vivo
How it was run: (§6)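 Rats in groups of three got a single oral dose (30 mg/kg) or a single intravenous injection (6 mg/kg). Serial blood samples were taken at 5, 10, 15 and 30 min and at 1, 2, 4, 8, 23 and 24 h post-dose for plasma drug and glucuronide levels. Bioavailability came from oral versus intravenous AUC after dose correction to 30 mg/kg.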

Rattus norvegicus [14] = assay: Toxicity in Sprague-Dawley rat assessed as effect on respiratory rate by measuring minute volume dose at 1000 mg/kg administered as single dose via oral gavage; assay type: organism-based; conditions: in vivo
How it was run: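 Conscious rats in three groups of six (3M/3F) got single oral gavage doses of 100, 300 or 1000 mg/kg, with an untreated control group. Respiratory rate (breaths per minute), tidal volume and minute volume were recorded.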

Canis familiaris [15] = assay: Toxicity in Beagle dog at 5 to 75 mg/kg, po administered as gelatin capsule qd for 28 consecutive days; assay type: organism-based, Canis lupus familiaris; conditions: in vivo
Rattus norvegicus [16] = assay: Neurotoxicity in Sprague-Dawley rat at 100 to 300 mg/kg, po administered via gavage as single dose after 4 to 24 hrs; assay type: toxicity, organism-based; conditions: in vivo; how it was run: as §4
Canis familiaris [17] = assay: Toxicity in Beagle dog assessed as early death at 5 to 25 mg/kg, po administered as gelatin capsule once daily for 28 days followed by 2 weeks recovery period measured on day 43; assay type: organism-based, Canis lupus familiaris; conditions: in vivo
How it was run: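 Sub-acute study in Beagle dogs: 5, 15 or 25 mg/kg/day given orally in a single gelatin capsule once a day for 28 consecutive days to assess systemic exposure and toxicity, with NOAEL determination.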

Canis familiaris [18] = assay: Toxicity in Beagle dog assessed as effect on coagulation up to 25 mg/kg, po administered as gelatin capsule once daily for 28 days measured on day 29; assay type: organism-based, Canis lupus familiaris; conditions: in vivo, 672 h; how it was run: as §1
Rattus norvegicus [19] = assay: Cmax in Sprague-Dawley rat assessed as Tizoxanide level in plasma at 30 mg/kg, po administered as single dose; assay type: ADME, organism-based; design: dose 30 mg/kg, route oral; conditions: in vivo; how it was run: as §5
Rattus norvegicus [20] = assay: Toxicity in Sprague-Dawley rat assessed as increase in spleen to body weight ratio at 75 mg/kg administered as oral gavage qd for 28 consecutive days measured on day 29; assay type: organism-based; conditions: in vivo; how it was run: as §2
Rattus norvegicus [21] = assay: Cmax in Sprague-Dawley rat assessed as Tizoxanide-glucuronide level in plasma at 6 mg/kg, iv administered as single dose; assay type: ADME, organism-based; design: dose 6 mg/kg, route intravenous; conditions: in vivo; how it was run: as §5
Plasma [22] = assay: Drug metabolism in Sprague-Dawley rat assessed as tizoxanide-glucuronide level in plasma administered via oral gavage qd for 28 consecutive days; assay type: ADME
How it was run: (§7)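 In a sub-acute study, Sprague-Dawley rats were dosed once daily for 28 consecutive days at 10, 30 or 75 mg/kg, given as a yellow suspension. There were four groups of up to 30 rats each (15M/15F) to assess systemic exposure.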

Rattus norvegicus [23] = assay: Tmax in Sprague-Dawley rat assessed as Tizoxanide in plasma at 6.3 mg/kg, iv administered as single dose; assay type: ADME, organism-based; conditions: in vivo; how it was run: as §6
Rattus norvegicus [24] = assay: Neurotoxicity in Sprague-Dawley rat assessed as decreased abdominal tone at 1000 mg/kg administered via oral gavage as single dose after 4 to 24 hrs; assay type: toxicity, organism-based; conditions: in vivo; how it was run: as §3
Canis familiaris [25] = assay: Toxicity in Beagle dog assessed as emesis at 25 mg/kg, po administered as gelatin capsule once daily for 28 days measured on day 29; assay type: organism-based, Canis lupus familiaris; conditions: in vivo, 672 h; how it was run: as §1
Canis familiaris [26] = assay: Toxicity in Beagle dog assessed as emesis at 25 mg/kg, po administered as gelatin capsule once daily for 28 days measured on day 29 followed by 2 weeks recovery period measured on day 43; assay type: organism-based, Canis lupus familiaris; conditions: in vivo; how it was run: as §1
Plasma [27] = assay: Drug metabolism in Sprague-Dawley rat assessed as tizoxanide level in plasma administered via oral gavage qd for 28 consecutive days; assay type: ADME; how it was run: as §7
Rattus norvegicus [28] = assay: Toxicity in Sprague-Dawley rat assessed as hemorrhage in duodenum at 75 mg/kg administered as oral gavage qd for 28 consecutive days measured on day 29 by microscopic method; assay type: organism-based; conditions: in vivo; how it was run: as §2

For `CC(C)(C)[C@H](N)C(=O)Oc1ccccc1C(=O)Nc1ncc([N+](=O)[O-])s1.Cl`, the Drug metabolism (Plasma [1]) was “Metabolite_Detected”, the Activity (Canis familiaris [2]) was “Non-Toxic” and the Activity (Rattus norvegicus [3]) was “Toxic”. For the same compound, the Activity (Rattus norvegicus [4]) was “Toxic”, the Activity (Rattus norvegicus [5]) was “Non-Toxic” and the Activity (Rattus norvegicus [6]) was “Non-Toxic”. The Activity (Rattus norvegicus [7]) was “Toxic”, the Activity (Rattus norvegicus [8]) was “Toxic” and the Activity (Rattus norvegicus [9]) was “Non-Toxic”. For the same compound, the Activity (Rattus norvegicus [10]) was “Toxic”, the Cmax (Rattus norvegicus [11]) was 12800 ng/mL and the Activity (Rattus norvegicus [12]) was “Toxic”. The F (Rattus norvegicus [13]) was 13%, the Activity (Rattus norvegicus [14]) was “Toxic” and the Activity (Canis familiaris [15]) was “Non-Toxic”. The Activity (Rattus norvegicus [16]) was “Non-Toxic”, the Activity (Canis familiaris [17]) was “Non-Toxic” and the Activity (Canis familiaris [18]) was “Non-Toxic”. For the same compound, the Cmax (Rattus norvegicus [19]) was 6190 ng/mL, the Activity (Rattus norvegicus [20]) was “Toxic” and the Cmax (Rattus norvegicus [21]) was 7890 ng/mL. The Drug metabolism (Plasma [22]) was “Dose-dependent effect”, the Tmax (Rattus norvegicus [23]) was 5 min and the Activity (Rattus norvegicus [24]) was “Toxic”. For the same compound, the Activity (Canis familiaris [25]) was “Toxic”, the Activity (Canis familiaris [26]) was “Non-Toxic” and the Drug metabolism (Plasma [27]) was “Dose-dependent effect”. For the same compound, the Activity (Rattus norvegicus [28]) was “Toxic”.

Reference: ChEMBL document CHEMBL3997766, “Synthesis and pre-clinical studies of new amino-acid ester thiazolide prodrugs” (Eur J Med Chem, 2017)
